Test results as given in ChEMBL document CHEMBL1127424, “7-azetidinylquinolones as antibacterial agents. 2. Synthesis and biological activity of 7-(2,3-disubstituted-1-azetidinyl)-4-oxoquinoline- and -1,8-naphthyridine-3-carboxylic acids. Properties and structure-activity relationships of quinolones with an azetidine moiety” (J Med Chem, 1994).

Test: HPLC capacity factor (k')
Assay type: ADME
Summary of the method: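 Ion-pair reversed-phase HPLC on ODS-2 (10 μm) at 45 °C. Mobile phase: 10 mM sodium heptanesulfonate plus 50 mM KH2PO4 (pH 3.5)–methanol 45:55, 1 mL/min. Samples at 100 μg/mL in DMF, injected in duplicate, UV 280 nm. k' = (tR − t0)/t0.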

| Compound | Log k' |
| --- | --- |
| CC1(N)CN(c2c(F)cc3c(=O)c(C(=O)O)cn(CCF)c3c2F)C1 | -0.1871 |
| NCC1CN(c2cc3c(cc2F)c(=O)c(C(=O)O)cn3C2CC2)C1 | -0.1549 |
| CC1(N)CN(c2nc3c(cc2F)c(=O)c(C(=O)O)cn3-c2ccc(F)cc2F)C1 | 0.0792 |
| Nc1c(F)c(N2CC(N)C2)c(F)c2c1c(=O)c(C(=O)O)cn2-c1ccc(F)cc1F | 0.1424 |
| CCn1cc(C(=O)O)c(=O)c2cc(F)c(N3CC(C)(N)C3)cc21 | -0.1805 |
| CC1(N)CN(c2c(F)cc3c(=O)c(C(=O)O)cn(-c4ccc(F)cc4F)c3c2F)C1 | 0.238 |
| CC1(N)CN(c2cc3c(cc2F)c(=O)c(C(=O)O)cn3CCF)C1 | 0.0374 |
| CCn1cc(C(=O)O)c(=O)c2c(N)c(F)c(N3CC(N)C3)c(F)c21 | -0.1033 |
| O=C(O)c1cn(C2CC2)c2cc(N3CC(O)C3)c(F)cc2c1=O | 0.1906 |
| NC1CN(c2c(F)cc3c(=O)c(C(=O)O)cn(-c4ccc(F)cc4F)c3c2Cl)C1 | 0.128 |
| CCn1cc(C(=O)O)c(=O)c2cc(F)c(N3CC(C)(N)C3)c(Cl)c21 | 0.121 |
| CC1(N)CN(c2cc3c(cc2F)c(=O)c(C(=O)O)cn3-c2ccc(F)cc2)C1 | -0.0223 |
| NC1CN(c2nc3c(cc2F)c(=O)c(C(=O)O)cn3-c2ccc(F)cc2F)C1 | 0.0063 |
| CC1(N)CN(c2cc3c(cc2F)c(=O)c(C(=O)O)cn3C(C)(C)C)C1 | 0.0294 |
| CC1(N)CN(c2c(F)cc3c(=O)c(C(=O)O)cn(-c4ccc(F)cc4)c3c2Cl)C1 | 0.2546 |
| CC1(N)CN(c2c(F)cc3c(=O)c(C(=O)O)cn(-c4ccc(F)cc4)c3c2F)C1 | 0.1106 |
| CC1(CN)CN(c2c(F)cc3c(=O)c(C(=O)O)cn(C4CC4)c3c2F)C1 | -0.0438 |
| CC1(N)CN(c2nc3c(cc2F)c(=O)c(C(=O)O)cn3CCF)C1 | -0.1706 |
| CC1(O)CN(c2c(F)cc3c(=O)c(C(=O)O)cn(C4CC4)c3c2F)C1 | 0.5451 |
| CC1(N)CN(c2cc3c(cc2F)c(=O)c(C(=O)O)cn3-c2ccc(F)cc2F)C1 | 0.0969 |
| O=C(O)c1cn(C2CC2)c2c(F)c(N3CC(O)C3)c(F)cc2c1=O | 0.3264 |
| CNC1CN(c2nc3c(cc2F)c(=O)c(C(=O)O)cn3C2CC2)C1 | -0.0773 |
| O=C(O)c1cn(C2CC2)c2c(F)c(N3CCC3)c(F)cc2c1=O | 0.9074 |
| CC1(N)CN(c2c(F)cc3c(=O)c(C(=O)O)cn(C(C)(C)C)c3c2F)C1 | 0.1751 |
| CC1(N)CN(c2c(F)c(N)c3c(=O)c(C(=O)O)cn(-c4ccc(F)cc4F)c3c2F)C1 | 0.3189 |
| CNC1(C)CN(c2nc3c(cc2F)c(=O)c(C(=O)O)cn3C2CC2)C1 | 0.0408 |
| CNC1(C)CN(c2cc3c(cc2F)c(=O)c(C(=O)O)cn3C(C)(C)C)C1 | 0.303 |
| CC1(CN)CN(c2cc3c(cc2F)c(=O)c(C(=O)O)cn3C2CC2)C1 | -0.0782 |
| CCNCC1(C)CN(c2cc3c(cc2F)c(=O)c(C(=O)O)cn3C2CC2)C1 | -0.0356 |
| NCC1CN(c2c(F)cc3c(=O)c(C(=O)O)cn(C4CC4)c3c2F)C1 | -0.196 |
